# Tests used:
# Format in all cases: functional
# [1] = test system: Candida albicans; assay: Antimicrobial activity against Candida albicans ATCC 10231 at 12.5 ug/ml after 24 hrs; conditions: ATCC 10231, 24 h
# Procedure, shortened: (§1)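 Growth-inhibition microplate test. Strains are grown on Sabouraud-chloramphenicol agar for 48 h at 30 °C, and inoculum is added to RPMI-1640 containing compound at a final 100–6.25, with DMSO ≤2%. Each strain has a growth control (same DMSO, no compound) and a sterility control.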
# [2] = test system: Cryptococcus neoformans; assay: Antimicrobial activity against Cryptococcus neoformans ATCC 32264 at 12.5 ug/ml after 48 hrs; conditions: ATCC 32264, 48 h
# Procedure, shortened: (§2)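 Percent growth inhibition in 96-well microplates. Compound stocks in DMSO (≤2%) were diluted in RPMI-1640 to final 100–6.25 µg/mL, and 100 µL inoculum was added (final 200 µL). Controls were a growth well (inoculum with matching DMSO, no compound) and a sterility well (no inoculum). Inhibition was calculated against growth and sterility wells.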
# [3] = test system: Cryptococcus neoformans; assay: Antimicrobial activity against Cryptococcus neoformans IM 00319 isolate at 12.5 ug/ml after 48 hrs; procedure, shortened: as §2
# [4] = test system: Cryptococcus neoformans; assay: Antimicrobial activity against Cryptococcus neoformans IM 961951 isolate at 12.5 ug/ml after 48 hrs; procedure, shortened: as §2
# [5] = test system: Aspergillus niger; assay: Antifungal activity against Aspergillus niger ATCC 9029 after 48 hrs by broth microdilution technique; conditions: ATCC 9029, 48 h
# Procedure, shortened: (§3)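 CLSI broth microdilution: M-27 A2 for yeasts and M-38 A for filamentous fungi. Medium is RPMI-1640 buffered to pH 7.0 with MOPS. Compound is diluted twofold from 250 to 0.98, final DMSO ≤2%. Inoculum is 1–5 × 10³ CFU/mL. Plates are incubated at 35 °C in a moist, dark chamber and read visually at 48 h. MIC100 is the lowest concentration giving total growth inhibition versus drug-free control.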
# [6] = test system: Cryptococcus neoformans; assay: Antifungal activity against Cryptococcus neoformans ATCC 32264 after 48 hrs by broth microdilution technique; conditions: ATCC 32264, 48 h; procedure, shortened: as §3
# [7] = test system: Cryptococcus neoformans; assay: Antimicrobial activity against Cryptococcus neoformans IM 052470 isolate at 12.5 ug/ml after 48 hrs; procedure, shortened: as §2
# [8] = test system: Cryptococcus neoformans; assay: Antimicrobial activity against Cryptococcus neoformans IM 972724 isolate at 100 ug/ml after 48 hrs
# Procedure, shortened: (§4)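 Clinical Cryptococcus isolates kept on Sabouraud-dextrose agar slopes; inoculum 1–5 × 10³ CFU/mL. Quinoline DMSO stocks were diluted in RPMI-1640 to final 100–6.25 µg/mL, with DMSO ≤2%. An equal volume of inoculum was added (200 µL per well). Run in triplicate.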
# [9] = test system: Cryptococcus neoformans; assay: Antimicrobial activity against Cryptococcus neoformans IM 031631 isolate at 6.25 ug/ml after 48 hrs; procedure, shortened: as §2
# [10] = test system: Cryptococcus neoformans; assay: Antimicrobial activity against Cryptococcus neoformans IM 052470 isolate at 100 ug/ml after 48 hrs; procedure, shortened: as §2
# [11] = test system: Cryptococcus neoformans; assay: Antimicrobial activity against Cryptococcus neoformans IM 972724 isolate at 50 ug/ml after 48 hrs; procedure, shortened: as §4
# [12] = test system: Cryptococcus neoformans; assay: Antimicrobial activity against Cryptococcus neoformans IM 983040 isolate at 100 ug/ml after 48 hrs; procedure, shortened: as §4
# [13] = test system: Cryptococcus neoformans; assay: Antimicrobial activity against Cryptococcus neoformans IM 972751 isolate at 100 ug/ml after 48 hrs; procedure, shortened: as §4
# [14] = test system: Cryptococcus neoformans; assay: Antimicrobial activity against Cryptococcus neoformans IM 972724 isolate at 12.5 ug/ml after 48 hrs; procedure, shortened: as §4
# [15] = test system: Cryptococcus neoformans; assay: Antimicrobial activity against Cryptococcus neoformans IM 00319 isolate at 6.25 ug/ml after 48 hrs; procedure, shortened: as §2
# [16] = test system: Cryptococcus neoformans; assay: Antimicrobial activity against Cryptococcus neoformans IM 983036 isolate at 100 ug/ml after 48 hrs; procedure, shortened: as §4
# [17] = test system: Cryptococcus neoformans; assay: Antimicrobial activity against Cryptococcus neoformans IM 972751 isolate at 25 ug/ml after 48 hrs; procedure, shortened: as §4
# [18] = test system: Cryptococcus neoformans; assay: Antimicrobial activity against Cryptococcus neoformans IM 972724 isolate at 6.25 ug/ml after 48 hrs; procedure, shortened: as §4
# [19] = test system: Saccharomyces cerevisiae; assay: Antifungal activity against Saccharomyces cerevisiae ATCC 9763 after 48 hrs by broth microdilution technique; conditions: ATCC 9763, 48 h; procedure, shortened: as §3
# [20] = test system: Cryptococcus neoformans; assay: Antimicrobial activity against Cryptococcus neoformans ATCC 32264 at 50 ug/ml after 48 hrs; conditions: ATCC 32264, 48 h; procedure, shortened: as §2
# [21] = test system: Cryptococcus neoformans; assay: Antimicrobial activity against Cryptococcus neoformans IM 031631 isolate at 25 ug/ml after 48 hrs; procedure, shortened: as §2
# [22] = test system: Cryptococcus neoformans; assay: Antimicrobial activity against Cryptococcus neoformans IM 00319 isolate at 25 ug/ml after 48 hrs; procedure, shortened: as §2
# [23] = test system: Nannizzia gypsea; assay: Antifungal activity against Microsporum gypseum C115 after 48 hrs by broth microdilution technique; procedure, shortened: as §3
# [24] = test system: Cryptococcus neoformans; assay: Antimicrobial activity against Cryptococcus neoformans IM 042074 isolate at 12.5 ug/ml after 48 hrs; procedure, shortened: as §2
# [25] = test system: Cryptococcus neoformans; assay: Antimicrobial activity against Cryptococcus neoformans ATCC 32264 at 25 ug/ml after 48 hrs; conditions: ATCC 32264, 48 h; procedure, shortened: as §2
# [26] = test system: Trichophyton rubrum; assay: Antifungal activity against Trichophyton rubrum C110 after 48 hrs by broth microdilution technique; conditions: read-out: MIC; procedure, shortened: as §3
# [27] = test system: Cryptococcus neoformans; assay: Antimicrobial activity against Cryptococcus neoformans IM 983040 isolate at 6.25 ug/ml after 48 hrs; procedure, shortened: as §4
# [28] = test system: Cryptococcus neoformans; assay: Antimicrobial activity against Cryptococcus neoformans IM 031706 isolate at 100 ug/ml after 48 hrs; procedure, shortened: as §2
# [29] = test system: Cryptococcus neoformans; assay: Antimicrobial activity against Cryptococcus neoformans IM 961951 isolate at 100 ug/ml after 48 hrs; procedure, shortened: as §2
# [30] = test system: Cryptococcus neoformans; assay: Antimicrobial activity against Cryptococcus neoformans IM 983036 isolate at 25 ug/ml after 48 hrs; procedure, shortened: as §4
# [31] = test system: Cryptococcus neoformans; assay: Antimicrobial activity against Cryptococcus neoformans IM 052470 isolate at 50 ug/ml after 48 hrs; procedure, shortened: as §2
# [32] = test system: Cryptococcus neoformans; assay: Antimicrobial activity against Cryptococcus neoformans IM 042074 isolate at 6.25 ug/ml after 48 hrs; procedure, shortened: as §2
# [33] = test system: Cryptococcus neoformans; assay: Antimicrobial activity against Cryptococcus neoformans IM 972751 isolate at 50 ug/ml after 48 hrs; procedure, shortened: as §4
# [34] = test system: Candida albicans; assay: Antimicrobial activity against Candida albicans ATCC 10231 at 25 ug/ml after 24 hrs; conditions: ATCC 10231, 24 h; procedure, shortened: as §1
# [35] = test system: Candida albicans; assay: Antimicrobial activity against Candida albicans ATCC 10231 at 50 ug/ml after 24 hrs; conditions: ATCC 10231, 24 h; procedure, shortened: as §1
# [36] = test system: Trichophyton mentagrophytes; assay: Antifungal activity against Trichophyton mentagrophytes ATCC 9972 after 48 hrs by broth microdilution technique; conditions: ATCC 9972, 48 h; procedure, shortened: as §3
# [37] = test system: Cryptococcus neoformans; assay: Antimicrobial activity against Cryptococcus neoformans IM 972751 isolate at 6.25 ug/ml after 48 hrs; procedure, shortened: as §4
# [38] = test system: Cryptococcus neoformans; assay: Antimicrobial activity against Cryptococcus neoformans IM 031706 isolate at 6.25 ug/ml after 48 hrs; procedure, shortened: as §2
# [39] = test system: Cryptococcus neoformans; assay: Antimicrobial activity against Cryptococcus neoformans IM 983040 isolate at 12.5 ug/ml after 48 hrs; procedure, shortened: as §4
# [40] = test system: Cryptococcus neoformans; assay: Antimicrobial activity against Cryptococcus neoformans IM 042074 isolate at 25 ug/ml after 48 hrs; procedure, shortened: as §2
# [41] = test system: Candida albicans; assay: Antimicrobial activity against Candida albicans ATCC 10231 at 6.25 ug/ml after 24 hrs; conditions: ATCC 10231, 24 h; procedure, shortened: as §1
# [42] = test system: Cryptococcus neoformans; assay: Antimicrobial activity against Cryptococcus neoformans IM 042074 isolate at 100 ug/ml after 48 hrs; procedure, shortened: as §2
# [43] = test system: Aspergillus fumigatus; assay: Antifungal activity against Aspergillus fumigatus ATTC 26934 after 48 hrs by broth microdilution technique; procedure, shortened: as §3
smiles,measurement,setting,value
c1ccc2nc(-c3ccncc3)ccc2c1,inhibition at 12.5 µg/mL,[1],41%
same,inhibition at 12.5 µg/mL,[2],90%
same,inhibition at 12.5 µg/mL,[3],32%
same,inhibition at 12.5 µg/mL,[4],34%
same,MIC,[5],50 µg/mL
same,MIC,[6],50 µg/mL
same,inhibition at 12.5 µg/mL,[7],24%
same,inhibition at 100 µg/mL,[8],74%
same,inhibition at 6.25 µg/mL,[9],12%
same,inhibition at 100 µg/mL,[10],99%
same,inhibition at 50 µg/mL,[11],23%
same,inhibition at 100 µg/mL,[12],45%
same,inhibition at 100 µg/mL,[13],98%
same,inhibition at 12.5 µg/mL,[14],0%
same,inhibition at 6.25 µg/mL,[15],12%
same,inhibition at 100 µg/mL,[16],79%
same,inhibition at 25 µg/mL,[17],9%
same,inhibition at 6.25 µg/mL,[18],0%
same,MIC,[19],50 µg/mL
same,inhibition at 50 µg/mL,[20],100%
same,inhibition at 25 µg/mL,[21],57%
same,inhibition at 25 µg/mL,[22],52%
same,MIC,[23],50 µg/mL
same,inhibition at 12.5 µg/mL,[24],76%
same,inhibition at 25 µg/mL,[25],100%
same,MIC,[26],50 µg/mL
same,inhibition at 6.25 µg/mL,[27],0%
same,inhibition at 100 µg/mL,[28],100%
same,inhibition at 100 µg/mL,[29],97%
same,inhibition at 25 µg/mL,[30],45%
same,inhibition at 50 µg/mL,[31],75%
same,inhibition at 6.25 µg/mL,[32],68%
same,inhibition at 50 µg/mL,[33],20%
same,inhibition at 25 µg/mL,[34],63%
same,inhibition at 50 µg/mL,[35],73%
same,MIC,[36],50 µg/mL
same,inhibition at 6.25 µg/mL,[37],0%
same,inhibition at 6.25 µg/mL,[38],21%
same,inhibition at 12.5 µg/mL,[39],0%
same,inhibition at 25 µg/mL,[40],87%
same,inhibition at 6.25 µg/mL,[41],19%
same,inhibition at 100 µg/mL,[42],92%
same,MIC,[43],50 µg/mL

# — ChEMBL document CHEMBL1140069, “In vitro antifungal activity of polyfunctionalized 2-(hetero)arylquinolines prepared through imino Diels-Alder reactions” (2008)
